Counter-ions that a name gives are not always drawn. Calls of active or inactive are those of the source. The rule behind the calls is not given here. Where a SMILES comes first, the peptide text is derived from it. Bridges are numbered along the chain shown (N, C = ends). The star is where a group is joined. Tfa = O=C(C(F)(F)F)*
What was measured:
[1] = biological target: T1, NAD-dependent protein deacetylase sirtuin-1 (Homo sapiens) (UniProt Q96EB6); assay: Inhibition of GST-tagged human SIRT1 (133 to 747 amino acids) using ZMAL as substrate at 200 uM after 4 hrs by fluorescence-based microplate reader method
T1 sequence (whole entry): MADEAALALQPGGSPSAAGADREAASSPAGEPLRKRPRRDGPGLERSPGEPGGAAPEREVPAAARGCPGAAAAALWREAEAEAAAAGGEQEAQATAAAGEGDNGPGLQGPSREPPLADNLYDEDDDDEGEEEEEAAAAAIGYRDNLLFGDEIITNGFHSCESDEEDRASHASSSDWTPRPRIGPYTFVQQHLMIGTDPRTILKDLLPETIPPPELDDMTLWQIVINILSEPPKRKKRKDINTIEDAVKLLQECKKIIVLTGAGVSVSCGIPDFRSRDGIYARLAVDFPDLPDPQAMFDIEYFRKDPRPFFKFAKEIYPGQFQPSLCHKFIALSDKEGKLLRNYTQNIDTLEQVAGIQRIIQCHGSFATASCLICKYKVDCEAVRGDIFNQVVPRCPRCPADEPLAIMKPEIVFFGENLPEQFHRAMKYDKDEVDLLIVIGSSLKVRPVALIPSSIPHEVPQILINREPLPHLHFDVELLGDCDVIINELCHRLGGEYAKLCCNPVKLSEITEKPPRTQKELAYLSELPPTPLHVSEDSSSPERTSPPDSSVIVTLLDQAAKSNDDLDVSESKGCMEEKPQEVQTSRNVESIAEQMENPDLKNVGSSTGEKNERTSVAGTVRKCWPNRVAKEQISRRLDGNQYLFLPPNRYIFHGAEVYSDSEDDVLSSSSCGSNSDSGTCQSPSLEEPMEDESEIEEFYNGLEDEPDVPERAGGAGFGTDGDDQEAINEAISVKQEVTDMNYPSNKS

[2] = biological target: T2, NAD-dependent protein deacetylase sirtuin-2 (Homo sapiens, UniProt Q8IXJ6); assay: Inhibition of N-terminal his6-tagged human SIRT2 (25 to 389 amino acids) using ZMAL as substrate after 4 hrs by fluorescence-based microplate reader method
T2 sequence (Q8IXJ6 whole entry): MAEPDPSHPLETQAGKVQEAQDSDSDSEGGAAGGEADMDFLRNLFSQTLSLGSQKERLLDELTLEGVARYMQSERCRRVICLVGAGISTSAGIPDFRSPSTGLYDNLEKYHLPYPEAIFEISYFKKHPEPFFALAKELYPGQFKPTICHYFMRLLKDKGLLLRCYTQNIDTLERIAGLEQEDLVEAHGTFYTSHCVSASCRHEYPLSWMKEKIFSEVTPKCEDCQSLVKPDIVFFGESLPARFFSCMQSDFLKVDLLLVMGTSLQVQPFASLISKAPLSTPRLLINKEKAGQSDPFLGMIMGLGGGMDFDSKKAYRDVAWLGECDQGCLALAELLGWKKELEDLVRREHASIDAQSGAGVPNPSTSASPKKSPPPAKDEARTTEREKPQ

[3] = biological target: T3, NAD-dependent protein deacetylase sirtuin-2 (Homo sapiens) (UniProt Q8IXJ6); assay: Inhibition of SIRT2 in human HeLa cells assessed as tubulin hyperacetylation at 10 uM after 1 hr by DAPI staining-based immunofluorescence microscopy relative to control; assay type: cell-based
T3 sequence (whole entry): T2 sequence (Q8IXJ6 whole entry)
Procedure, shortened: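 HeLa cells, 0.5 x 10^4 per 12 mm coverslip, were plated overnight, then exposed for 1 h to 10 µM compound added from 10 mM DMSO stocks, with DMSO vehicle controls. The microtubule network was immunostained for acetylation and nuclei were counterstained with DAPI, followed by immunofluorescence microscopy.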

[4] = biological target: T3, NAD-dependent protein deacetylase sirtuin-2 (Homo sapiens); assay: Inhibition of SIRT2 in human HeLa cells assessed as tubulin acetylation at 10 uM after 1 hr by Western blotting method; assay type: cell-based
Procedure, shortened: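 HeLa cells grown in high-glucose DMEM with 10% FCS and kanamycin at 37 °C, 5% CO2. 1.5 x 10^4 cells per well were plated overnight, then exposed to compound for 1 h from 10 mM DMSO stocks, with DMSO vehicle controls. Cells were lysed in reducing sample buffer and run on SDS-PAGE/PVDF. Blots were probed for acetyl-α-tubulin Lys40 (6-11B-1) and then GAPDH. Values were normalized to the mean control on the same blot.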

[5] = biological target: T2, NAD-dependent protein deacetylase sirtuin-2; assay: Inhibition of human SIRT2
[6] = biological target: T4, NAD-dependent protein deacetylase sirtuin-1 (Homo sapiens, UniProt Q96EB6); assay: Inhibition of human SIRT1 by fluorometric assay
T4 sequence (Q96EB6 whole entry): T1 sequence (whole entry)
Procedure, shortened: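 Fluorescence-based homogeneous assay with ZMAL (Cbz-Lys(acetyl)-AMC) substrate at 10,5 µM final and NAD+ at 500 µM final, in Tris/NaCl/KCl buffer pH 8.0 with 5% (v/v) DMSO final. Incubated 4 h at 37 °C, then stopped with trypsin/nicotinamide for 20 min at 37 °C. Read at ex 390/em 460 nm against no-inhibitor controls, at least duplicates.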

[7] = biological target: T4, NAD-dependent protein deacetylase sirtuin-1; assay: Inhibition of GST-tagged human SIRT1 (133 to 747 amino acids) using ZMAL as substrate after 4 hrs by fluorescence-based microplate reader method
[8] = biological target: T4, NAD-dependent protein deacetylase sirtuin-1; assay: Inhibition of human SIRT1 using RHKK(Ac)-AMC as substrate preincubated for 10 mins followed by substrate addition by fluorescence assay
[9] = biological target: T2, NAD-dependent protein deacetylase sirtuin-2; assay: Inhibition of human SIRT2 using RHKK(Ac)-AMC as substrate preincubated for 10 mins followed by substrate addition by fluorescence assay

Question: Which inhibition [1] does the source give for `Cc1cc(C)nc(SCC(=O)Nc2ncc(Cc3cccc4ccc(Cl)cc34)s2)n1` here?
Answer: The inhibition was 29%.

Question: What about the IC50 [2] of the same compound?
Answer: The IC50 was 180 nM.

Question: What about the inhibition [3] of the same compound?
Answer: Its inhibition is “Active”.

Question: And the inhibition [4]?
Answer: The inhibition was “Active”.

Question: How did the IC50 [5] turn out when `CC(C)[C@@H]1NC(=O)[C@H](Cc2c[nH]cn2)NC(=O)[C@H](Cc2ccc(O)cc2)NC(=O)[C@H]([C@@H](C)O)NC(=O)[C@H](Cc2c[nH]cn2)NC(=O)[C@H](Cc2ccc(O)cc2)NC(=O)CSC[C@@H](C(N)=O)NC(=O)[C@H](Cc2ccc(O)cc2)NC(=O)[C@H](Cc2ccc(O)cc2)NC(=O)[C@H](CC(N)=O)NC(=O)[C@H]([C@@H](C)O)NC(=O)[C@H](CCCNC(=N)N)NC(=O)[C@H](CCCNC(=N)N)NC(=O)[C@H](CCCCNC(=O)C(F)(F)F)NC1=O` ({CH2CO}-YHTYHVK(Tfa)RRTNYYC-NH2; thioether N-14) was run?
Answer: The IC50 was 1 nM.

Question: For `N#C/C(=C/c1ccc(-c2cc(Cl)ccc2Cl)o1)C(=O)Nc1cccc2ncccc12`, which IC50 [6] is on record?
Answer: The IC50 was > 40 µM.

Question: For `Cc1cc(C)nc(SCC(=O)Nc2ncc(Cc3cccc4ccccc34)s2)n1`, which inhibition [1] is on record?
Answer: Its inhibition is < 10%.

Question: And the IC50 [7]?
Answer: Its IC50 is > 50 µM.

Question: With `COc1ccc2ccccc2c1Cn1cnc2sc3c(c2c1=O)CCC(NCc1cccnc1)C3` (stereo not given) as the compound, how does the IC50 [8] read?
Answer: The IC50 was > 100 µM.

Question: What about the IC50 [9] of the same compound?
Answer: The IC50 was 1450 nM.
